# Source: PubChem (The Scripps Research Institute Molecular Screening Center)
# MsrA act: activates bovine MsrA enzyme; 360,000 tested, 0.3% active; purified bovine MsrA, absorbance read-out; activation, % at 10.6 µM; in the data active means activation above about 7.5%;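 further: 0% = vehicle and 100% = reference activator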
# MsrA inhibitor: inhibits bovine methionine sulfoxide reductase A; purified bovine MsrA, absorbance read-out; inhibition, % at 15.5 µM; 360,000 tested, 0.75% active; AID 651718; in the data active means inhibition above about 4.5%;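 further: 0% = vehicle wells with enzyme and 100% = reference inhibitor wells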
# MC4R ag barr: agonists of human melanocortin 4 receptor (MC4R) beta-arrestin. 360,000 tested, 0.98% active. P32245. activation, % at 8.9 µM. U2OS MC4R beta-arrestin complementation, luminescence; percent of melanotan II response, DMSO zero;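 active means activation above a per-plate cutoff, the mean activation of sample wells on that plate plus 3 SD, cut at about 8% in these data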
# MC4R antagonist: blocks human MC4R cAMP signaling; AID 540295; MC4R-expressing cells, MTII-stimulated cAMP, LANCE TR-FRET; 360,000 tested, 0.48% active; inhibition, % at 6.5 µM; P32245;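 active means inhibition above its plate's cutoff, the mean of tested wells on that plate plus 3 SD, cut at about 29% in these data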;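 further: 0% = Melanotan II alone and 100% = Melanotan II plus saturating MCL0020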
#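 material = U2OS cells stably expressing human melanocortin 4 receptor (MC4R) | also added = Melanotan II challenge | dosing = single nominal compound dose of 6.5 µM | detection = TR-FRET with Eu-cAMP and labeled anti-cAMP, 671 nm | replication = singlicate | timing = compound 30 min, challenge 1 h, detection 1 h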
# MC4R barr conf: human MC4R beta-arrestin agonism confirmation | AID 602192 | 2,400 tested, 31% active | U2OS MC4R beta-arrestin recruitment, luminescence; scaled DMSO 0%, Melanotan II 100% | activation, % at 8.9 µM | shares compounds with MC4R ag barr;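 active means mean activation across replicates above the hit cutoff set in the earlier primary screen, cut at about 8% in these data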
# MOR DOR agonist: counter-screen for MC4R agonists: agonists of mu-delta opioid heterodimer. shares compounds with MC4R ag barr. U2OS PathHunter beta-arrestin, beta-gal luminescence; percent of deltorphin B response, DMSO zero. activation, % at 9.2 µM. 2,400 tested, 5.8% active;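 active means mean activation across replicates exceeds the hit threshold derived in the earlier primary screen, cut at about 18% in these data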;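 further: 100% = deltorphin B at 0.9 µM final and 0% = DMSO alone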
# Target sequence (P35372 whole entry, looked up): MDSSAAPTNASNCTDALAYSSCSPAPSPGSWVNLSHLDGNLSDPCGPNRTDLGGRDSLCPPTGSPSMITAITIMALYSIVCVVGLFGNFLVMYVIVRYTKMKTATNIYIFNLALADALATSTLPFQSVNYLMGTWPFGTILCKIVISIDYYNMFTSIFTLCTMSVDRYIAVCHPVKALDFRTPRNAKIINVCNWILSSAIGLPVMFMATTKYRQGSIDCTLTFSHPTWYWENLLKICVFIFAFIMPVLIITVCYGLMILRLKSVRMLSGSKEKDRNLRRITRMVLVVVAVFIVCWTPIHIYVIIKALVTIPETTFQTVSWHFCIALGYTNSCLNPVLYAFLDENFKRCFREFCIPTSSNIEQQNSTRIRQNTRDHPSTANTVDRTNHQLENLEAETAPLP
# Target sequence (P41143 whole entry, looked up): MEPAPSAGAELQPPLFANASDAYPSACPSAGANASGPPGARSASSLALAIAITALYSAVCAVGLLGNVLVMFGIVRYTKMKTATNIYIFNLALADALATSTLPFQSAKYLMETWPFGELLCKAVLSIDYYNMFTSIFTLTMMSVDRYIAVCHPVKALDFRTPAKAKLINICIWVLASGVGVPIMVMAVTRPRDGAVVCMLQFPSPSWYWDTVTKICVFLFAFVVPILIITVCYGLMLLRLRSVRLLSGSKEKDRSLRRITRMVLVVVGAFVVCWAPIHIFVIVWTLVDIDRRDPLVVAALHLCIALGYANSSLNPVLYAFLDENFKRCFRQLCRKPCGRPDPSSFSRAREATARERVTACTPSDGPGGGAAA
# Starred values were filed as active, the others as inactive; . = not tested or not shown. A selection: hits, their analogues and other compounds. The true share with any hit is near 2.3%.
SMILES,MsrA act,MsrA inhibitor,MC4R ag barr,MC4R antagonist,MC4R barr conf,MOR DOR agonist
CC(=O)Nc1ccc(C(=O)OCc2ccc(Br)cc2)cc1,-8.2,-0.3,0.6,-0.5,.,.
Cc1ccnc(NC(=O)C2CCN(S(=O)(=O)c3ccc(Cl)c(C(F)(F)F)c3)CC2)c1,-6.2,0.0,6.7,5.2,.,.
O=C(O)c1ccc(NC(=O)c2cccc(N3C(=O)C4C5CCC(C5)C4C3=O)c2)cc1 (stereo not drawn),-5.0,-0.5,0.6,3.1,.,.
COc1ccc(CNC(=O)CCCCCn2c(SCC#N)nc3cc4c(cc3c2=O)OCO4)cc1,-1.5,-1.1,19.3*,8.3,-1.5,3.4
COc1cc(/C=C/C(=O)OCC(=O)Nc2ccc(S(=O)(=O)N3CCCC3)cc2)ccc1O,-10.3,1.5,1.2,-7.6,.,.
CCN1C(=O)S/C(=C\c2ccc(N3CCOCC3)cc2C)C1=O,-1.3,0.7,0.0,2.6,.,.
CC(C)c1ccc2[nH]c3c(c2c1)CCC/C3=N\NC(=O)c1ccncc1,-4.4,1.4,-2.8,-6.6,.,.
Cc1ccc2nc(NC(=O)CS(=O)(=O)Cc3ccccc3)sc2c1,-1.6,0.7,2.0,0.7,.,.
O=C(Nc1cccc2c1CCCC2)c1ccco1,-1.2,.,-1.0,16.1,.,.
C=CCOc1ccc(/C=N/N2C(=O)C(CC(=O)Nc3ccc(F)cc3F)SC2=NC)cc1 (stereo not drawn),-2.6,0.4,10.9*,6.2,0.3,4.4
CCOC(=O)Cc1csc(NC(=O)c2sc3nc4cc(C)ccc4cc3c2N)n1,-7.9,1.1,38.9*,11.3,24.9*,2.5
O=C(CO/N=C/c1ccccc1OC(F)F)N1CCc2ccccc21,-2.8,-0.8,10.8*,24.3,-2.0,9.8
CC(C)c1ccc(NC(=O)CSc2ncccc2C(=O)Oc2cccc([N+](=O)[O-])c2)cc1,-2.1,1.1,19.6*,-14.2,17.0*,1.6
Cc1cccn2c(=O)c3cc(C(=O)NCCc4ccccc4)sc3nc12,-1.3,1.8,17.7*,-0.2,13.0*,2.8
Cc1cc(C(=O)Nc2sc3c(c2C#N)CCCCC3)cs1,-2.5,.,14.0*,8.9,-1.7,3.1
CC(=O)Nc1cc(-c2ccc(C(=O)N3CCOCC3)cc2)cn2c(-c3ccccc3)cnc12,-2.6,-0.1,25.5*,7.2,18.8*,1.1
O=C(COC(=O)c1n[nH]c2ccccc12)NC(=O)NC12CC3CC(CC(C3)C1)C2,0.5,0.2,18.3*,1.8,2.9,6.7
N#C/C(=C\c1cn(CCOc2ccccc2F)c2ccccc12)C(=O)NCc1cccs1,-1.9,0.6,10.4*,10.1,25.7*,7.8
O=C(Nc1ccc(Cl)c(Cl)c1)Nc1ccccc1NS(=O)(=O)c1cccs1,-3.1,-0.7,-1.7,5.8,.,.
COCCn1c(C)cc(C(=O)CSc2cc(C)c3ccccc3n2)c1C,-10.1,-1.2,2.6,-5.5,.,.
Oc1ccc(-c2csc(Nc3ncccn3)n2)c(O)c1,-2.8,-0.9,-0.8,14.2,.,.
CC(=O)C[C@@H]1SC[C@H](c2ccccc2)N1S(=O)(=O)c1ccc(C)cc1,.,0.0,.,.,.,.
CCn1c(SCC(=O)Nc2ccc(C(C)=O)cc2)nc2nc3c(cc2c1=O)CCCC3,-0.7,0.1,19.3*,10.9,17.6*,1.8
Cc1ccc(Cl)cc1N1CCN(S(=O)(=O)c2ccc3[nH]c(=O)ccc3c2)CC1,-1.4,-0.3,10.2*,6.7,11.2*,3.5
Cc1cc(NC(=O)C(C)SCC(=O)N(C)Cc2c(F)cccc2Cl)no1 (stereo not drawn),-2.9,-0.2,-0.8,5.0,.,.
SMILES,MsrA act,MsrA inhibitor,MC4R ag barr,MC4R antagonist,MC4R barr conf,MOR DOR agonist
Cc1ccc(C2/C(=C(/O)c3ccc(OC(C)C)cc3)C(=O)C(=O)N2CCN2CCOCC2)cc1 (stereo not drawn),-10.5,1.0,-1.3,3.9,.,.
O=C(CC(=O)Nc1ccc(Cl)cc1Cl)Nc1ccc(Cl)cc1Cl,-3.7,0.3,11.4*,5.7,3.2,3.1
Cc1ccc(Cl)cc1Nc1nc(-c2sc(NC(=O)c3ccco3)nc2C)cs1,-3.2,3.0,-0.3,16.5,.,.
O=C(CCl)NC(Cc1ccccc1)C(=O)OCC(=O)c1ccc(-c2ccccc2)cc1 (stereo not drawn),-3.8,-0.2,14.4*,10.0,2.0,6.1
O=C(Nc1cc(C(F)(F)F)ccc1N1CCOCC1)c1cn2ccccc2n1,1.6,-0.4,11.8*,-0.7,-1.1,3.2
CC(=O)Nc1cc(-c2cccc(C(=O)N(C)C)c2)cn2c(-c3ccc(F)c(Cl)c3)cnc12,-3.0,-0.6,16.1*,8.8,23.5*,1.8
Cc1cc(C)cc(OCC(=O)Nc2ccccc2C(=O)NCc2ccco2)c1,-3.0,-0.6,31.4*,-1.4,1.0,5.0
Cc1cc(=O)[nH]c(N/N=C/c2ccc(O)c(O)c2)n1,-5.7,3.6,-1.8,-8.2,.,.
COc1ccc([C@H]2C[C@@H](O)[C@H](n3cc(-c4ccc(F)cc4)nn3)CN2CC2CCCCC2)cc1,1.0,0.3,14.1*,18.4,0.6,4.4
Cc1cc(=O)[nH]c2ccc(Cc3ccccc3)cc12,-1.6,1.9,0.8,-0.9,.,.
COc1cc(/C=C/C(=O)/C=C(O)/C=C/c2ccc(O)c(OC)c2)ccc1O,-2.2,0.7,11.9*,7.8,12.3*,5.5
O=C(COC(=O)/C=C/c1cccc(Cl)c1)Nc1ccc(N2CCOCC2)cc1,-2.1,0.2,9.8*,-2.8,-0.3,8.1
COc1ccc(-c2csc(C3=C(O)CN(Cc4ccc(Cl)cc4)C3=N)n2)cc1OC,-3.5,1.2,102.5*,6.4,21.3*,11.0
CCOC(=O)C1=C[C@@H](CC)N(S(=O)(=O)c2ccc(C)cc2)[C@H]1c1ccccc1,-2.8,0.7,.,.,.,.
CCOC(=O)c1cnn(Cc2cccc(Cl)c2)c1C,-1.2,-0.3,1.2,1.4,.,.
O=C1CCCCC1S(=O)(=O)c1ccccc1 (stereo not drawn),-0.5,0.2,-0.9,-1.7,.,.
C=CC[C@@H](CC(=O)N[C@@H](CO)Cc1ccccc1)C(=O)N[C@@H](COC(=O)[C@@H](CC=C)Cc1ccc(F)cc1)Cc1c[nH]c2ccccc12,0.1,2.6,19.6*,13.7,4.4,13.1
ClCc1nc2ccccc2n1Cc1ccccc1,-1.8,1.0,-0.5,20.5,.,.
O=C(NNC(=O)c1cccc2ccccc12)c1ccc(Cl)cc1Cl,-1.6,-0.4,-1.4,-1.2,.,.
O=C(NNC(=S)Nc1ccccc1Cl)c1ccccc1Br,1.4,-0.7,-1.8,2.5,.,.
CCCc1c(C(=O)NNc2cc(C(F)(F)F)ccc2Cl)cnn1-c1ccccc1,-1.6,-1.1,27.0*,2.7,5.8,6.5
Cc1noc(C)c1CSCC(=O)N(C)CC(=O)Nc1ccc(Cl)c(Cl)c1,-3.0,-1.3,-2.9,-0.8,.,.
COc1cccc(/C=N/NC(=O)CCn2c3ccccc3c3ccccc32)c1,-3.1,0.9,14.2*,1.9,4.2,7.1
CCCc1c(C(=O)Nc2ccc(C(F)(F)F)cc2)cnn1-c1ccccc1,-6.4,0.4,10.4*,-3.2,-3.9,5.5
OC(COc1ccc(F)cc1Cl)CN1CCC(Cc2ccccc2)CC1 (stereo not drawn),-2.7,-1.1,11.1*,2.6,9.3*,10.9
COc1ccc(-c2sc3ccccc3c2-c2ccc(OCCN3CCCCC3)cc2)cc1,-2.1,0.5,-0.6,4.7,.,.
